How the values were obtained:
Rattus norvegicus [1] = test: Antihypertensive activity in spontaneously hypertensive rats was measured as average blood pressure at 15 mg/kg, ia after 24 hours of postdose-1; type: functional; details: route intra-arterial
Procedure, shortened: (§1)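 SHR model with two successive doses, designated dose 1 and dose 2. Group-average blood pressure in mmHg was recorded before dosing and at 4 h and 24 h after each dose. The route is oral unless marked intra-arterial or subcutaneous. A table footnote marks doses that gave no significant lowering at 4 or 24 h postdose.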

Rattus norvegicus [2] = test: Antihypertensive activity in spontaneously hypertensive rats was measured as average blood pressure at 15 mg/kg, sc after 4 hours of postdose-2; type: functional; details: route subcutaneous; procedure, shortened: as §1
Rattus norvegicus [3] = test: Antihypertensive activity in spontaneously hypertensive rats was measured as average blood pressure at 15 mg/kg, ia before predose intra arterial.; type: functional, Artery; procedure, shortened: as §1
Rattus norvegicus [4] = test: Antihypertensive activity in spontaneously hypertensive rats was measured as average blood pressure at 15 mg/kg, ia after 4 hours of postdose-2; type: functional; details: route intra-arterial; procedure, shortened: as §1
Rattus norvegicus [5] = test: Antihypertensive activity in spontaneously hypertensive rats was measured as average blood pressure at 15 mg/kg, sc after 24 hours of postdose-2; type: functional; details: route subcutaneous; procedure, shortened: as §1
Rattus norvegicus [6] = test: Antihypertensive activity in spontaneously hypertensive rats was measured as average blood pressure at 15 mg/kg, ia after 4 hours of postdose-1; type: functional; details: route intra-arterial; procedure, shortened: as §1
Rattus norvegicus [7] = test: Antihypertensive activity in spontaneously hypertensive rats was measured as average blood pressure at 15 mg/kg, sc after 24 hours of postdose-1; type: functional; details: route subcutaneous; procedure, shortened: as §1
Rattus norvegicus [8] = test: Antihypertensive activity in spontaneously hypertensive rats was measured as average blood pressure at 15 mg/kg, sc before predose subcutaneous; type: functional; procedure, shortened: as §1
Rattus norvegicus [9] = test: Antihypertensive activity in spontaneously hypertensive rats was measured as average blood pressure at 15 mg/kg, sc after 4 hours of postdose-1; type: functional; details: route subcutaneous; procedure, shortened: as §1
Rattus norvegicus [10] = test: Antihypertensive activity in spontaneously hypertensive rats was measured as average blood pressure at 30 mg/kg, po before predose; type: functional; procedure, shortened: as §1
Rattus norvegicus [11] = test: Antihypertensive activity in spontaneously hypertensive rats was measured as average blood pressure at 10 mg/kg, p.o. after 4 hours of postdose-2; type: functional; details: route oral; procedure, shortened: as §1
Rattus norvegicus [12] = test: Antihypertensive activity in spontaneously hypertensive rats was measured as average blood pressure at 30 mg/kg, p.o. after 24 hours of postdose-1; type: functional; details: route oral; procedure, shortened: as §1
Rattus norvegicus [13] = test: Antihypertensive activity in spontaneously hypertensive rats was measured as average blood pressure at 30 mg/kg, po after 24 hours of postdose-2; type: functional; procedure, shortened: as §1
Rattus norvegicus [14] = test: Antihypertensive activity in spontaneously hypertensive rats was measured as average blood pressure at 100 mg/kg, p.o. after 24 hours of postdose-2; type: functional; details: route oral; procedure, shortened: as §1
Rattus norvegicus [15] = test: Antihypertensive activity in spontaneously hypertensive rats was measured as average blood pressure at 10 mg/kg, p.o. after 24 hours of postdose-1; type: functional; details: route oral; procedure, shortened: as §1
Rattus norvegicus [16] = test: Antihypertensive activity in spontaneously hypertensive rats was measured as average blood pressure at 100 mg/kg, p.o. after 24 hours of postdose-1; type: functional; details: route oral; procedure, shortened: as §1
Rattus norvegicus [17] = test: Antihypertensive activity in spontaneously hypertensive rats was measured as average blood pressure at 10 mg/kg, p.o. after 4 hours of postdose-1; type: functional; details: route oral; procedure, shortened: as §1
Rattus norvegicus [18] = test: Antihypertensive activity in spontaneously hypertensive rats was measured as average blood pressure at 100 mg/kg, p.o. after 4 hours of postdose-2; type: functional; details: route oral; procedure, shortened: as §1
Rattus norvegicus [19] = test: Antihypertensive activity in spontaneously hypertensive rats was measured as average blood pressure at 30 mg/kg, p.o. after 4 hours of postdose-2; type: functional; details: route oral; procedure, shortened: as §1
Rattus norvegicus [20] = test: Antihypertensive activity in spontaneously hypertensive rats was measured as average blood pressure at 100 mg/kg, p.o. after 4 hours of postdose-1; type: functional; details: route oral; procedure, shortened: as §1
Rattus norvegicus [21] = test: Antihypertensive activity in spontaneously hypertensive rats was measured as average blood pressure at 100 mg/kg, p.o. before predose; type: functional; details: route oral; procedure, shortened: as §1
Rattus norvegicus [22] = test: Antihypertensive activity in spontaneously hypertensive rats was measured as average blood pressure at 10 mg/kg, p.o. after 24 hours of postdose-2; type: functional; details: route oral; procedure, shortened: as §1
Rattus norvegicus [23] = test: Antihypertensive activity in spontaneously hypertensive rats was measured as average blood pressure at 10 mg/kg, p.o. before predose; type: functional; details: route oral; procedure, shortened: as §1
Rattus norvegicus [24] = test: Antihypertensive activity in spontaneously hypertensive rats was measured as average blood pressure at 50 mg/kg, p.o. after 4 hours of postdose-1; type: functional; details: route oral
Procedure, shortened: (§2)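 Spontaneously hypertensive rats dosed orally twice. Average blood pressure (mmHg) recorded before dosing and at 4 h and 24 h after the first dose and after the second dose. Postdose values checked for significant lowering against predose.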

Rattus norvegicus [25] = test: Antihypertensive activity in spontaneously hypertensive rats was measured as average blood pressure at 17 mg/kg, p.o. after 4 hours of postdose-1; type: functional; details: route oral; procedure, shortened: as §1
Rattus norvegicus [26] = test: Antihypertensive activity in spontaneously hypertensive rats was measured as average blood pressure at 50 mg/kg, p.o. before predose; type: functional; details: route oral; procedure, shortened: as §2
Rattus norvegicus [27] = test: Antihypertensive activity in spontaneously hypertensive rats was measured as average blood pressure at 17 mg/kg, p.o. after 24 hours of postdose-1; type: functional; details: route oral; procedure, shortened: as §1
Rattus norvegicus [28] = test: Antihypertensive activity in spontaneously hypertensive rats was measured as average blood pressure at 17 mg/kg, p.o. after 4 hours of postdose-2; type: functional; details: route oral; procedure, shortened: as §1
Rattus norvegicus [29] = test: Antihypertensive activity in spontaneously hypertensive rats was measured as average blood pressure at 50 mg/kg, p.o. after 24 hours of postdose-1; type: functional; details: route oral; procedure, shortened: as §2
Rattus norvegicus [30] = test: Antihypertensive activity in spontaneously hypertensive rats was measured as average blood pressure at 17 mg/kg, p.o. before predose; type: functional; details: route oral; procedure, shortened: as §1
Rattus norvegicus [31] = test: Antihypertensive activity in spontaneously hypertensive rats was measured as average blood pressure at 17 mg/kg, p.o. after 24 hours of postdose-2; type: functional; details: route oral; procedure, shortened: as §1
Rattus norvegicus [32] = test: Antihypertensive activity in spontaneously hypertensive rats was measured as average blood pressure at 50 mg/kg, p.o. after 24 hours of postdose-2; type: functional; details: route oral; procedure, shortened: as §2
Rattus norvegicus [33] = test: Antihypertensive activity in spontaneously hypertensive rats was measured as average blood pressure at 50 mg/kg, po after 4 hours of postdose-2; type: functional; procedure, shortened: as §2
Rattus norvegicus [34] = test: Antihypertensive activity in spontaneously hypertensive rats was measured as average blood pressure at 4 mg/kg, p.o. after 24 hours of postdose-2; type: functional; details: route oral; procedure, shortened: as §1
Rattus norvegicus [35] = test: Antihypertensive activity in spontaneously hypertensive rats was measured as average blood pressure at 12 mg/kg, p.o. after 24 hours of postdose-2; type: functional; details: route oral; procedure, shortened: as §1
Rattus norvegicus [36] = test: Antihypertensive activity in spontaneously hypertensive rats was measured as average blood pressure at 12 mg/kg, p.o. after 24 hours of postdose-1; type: functional; details: route oral; procedure, shortened: as §1
Rattus norvegicus [37] = test: Antihypertensive activity in spontaneously hypertensive rats was measured as average blood pressure at 4 mg/kg, p.o. after 4 hours of postdose-1; type: functional; details: route oral; procedure, shortened: as §1
Rattus norvegicus [38] = test: Antihypertensive activity in spontaneously hypertensive rats was measured as average blood pressure at 4 mg/kg, po before predose; type: functional; procedure, shortened: as §1
Rattus norvegicus [39] = test: Antihypertensive activity in spontaneously hypertensive rats was measured as average blood pressure at 4 mg/kg, p.o. after 4 hours of postdose-2; type: functional; details: route oral; procedure, shortened: as §1
Rattus norvegicus [40] = test: Antihypertensive activity in spontaneously hypertensive rats was measured as average blood pressure at 12 mg/kg, p.o. before predose; type: functional; details: route oral; procedure, shortened: as §1
Rattus norvegicus [41] = test: Antihypertensive activity in spontaneously hypertensive rats was measured as average blood pressure at 12 mg/kg, p.o. after 4 hours of postdose-2; type: functional; details: route oral; procedure, shortened: as §1
Rattus norvegicus [42] = test: Antihypertensive activity in spontaneously hypertensive rats was measured as average blood pressure at 4 mg/kg, po after 24 hours of postdose-1; type: functional; procedure, shortened: as §1
Rattus norvegicus [43] = test: Antihypertensive activity in spontaneously hypertensive rats was measured as average blood pressure at 12 mg/kg, p.o. after 4 hours of postdose-1; type: functional; details: route oral; procedure, shortened: as §1

`CC(=O)c1c(-c2ccc(Cl)cc2)c(-c2ccc(Cl)cc2)nn(CCOC(=O)C(N)CCCCN)c1=O.Cl.Cl` (stereo unspecified) gave a BP (Rattus norvegicus [1]) of 159 mmHg, a BP (Rattus norvegicus [2]) of 166 mmHg and a BP (Rattus norvegicus [3]) of 199 mmHg. For the same compound, the BP (Rattus norvegicus [4]) was 171 mmHg, the BP (Rattus norvegicus [5]) was 185 mmHg and the BP (Rattus norvegicus [6]) was 183 mmHg. For the same compound, the BP (Rattus norvegicus [7]) was 171 mmHg, the BP (Rattus norvegicus [8]) was 181 mmHg and the BP (Rattus norvegicus [9]) was 169 mmHg.

For `CC(=O)OCCn1nc(-c2ccc(Cl)cc2)c(-c2ccc(Cl)cc2)c(C(C)=O)c1=O`, the BP (Rattus norvegicus [10]) was 183 mmHg, the BP (Rattus norvegicus [11]) was 149 mmHg and the BP (Rattus norvegicus [12]) was 165 mmHg. The BP (Rattus norvegicus [13]) was 152 mmHg, the BP (Rattus norvegicus [14]) was 143 mmHg and the BP (Rattus norvegicus [15]) was 181 mmHg. The BP (Rattus norvegicus [16]) was 132 mmHg, the BP (Rattus norvegicus [17]) was 162 mmHg and the BP (Rattus norvegicus [18]) was 122 mmHg. For the same compound, the BP (Rattus norvegicus [19]) was 140 mmHg, the BP (Rattus norvegicus [20]) was 150 mmHg and the BP (Rattus norvegicus [21]) was 182 mmHg. It also gave a BP (Rattus norvegicus [22]) of 176 mmHg and a BP (Rattus norvegicus [23]) of 183 mmHg.

For `Br.Br.CC(=O)c1c(-c2ccc(Cl)cc2)c(-c2ccc(Cl)cc2)nn(CCOC(=O)C(N)CCCCN)c1=O` (stereo unspecified), the BP (Rattus norvegicus [24]) was 179 mmHg, the BP (Rattus norvegicus [25]) was 165 mmHg and the BP (Rattus norvegicus [26]) was 231 mmHg. It also gave a BP (Rattus norvegicus [27]) of 162 mmHg, a BP (Rattus norvegicus [28]) of 143 mmHg and a BP (Rattus norvegicus [29]) of 173 mmHg. It also gave a BP (Rattus norvegicus [30]) of 189 mmHg and a BP (Rattus norvegicus [31]) of 175 mmHg.

`N=C(N)NCCN1CCCCCCC1` [GUANETHIDINE] was tested, and the BP (Rattus norvegicus [24]) was 154 mmHg, the BP (Rattus norvegicus [32]) was 186 mmHg and the BP (Rattus norvegicus [26]) was 187 mmHg. For the same compound, the BP (Rattus norvegicus [33]) was 138 mmHg and the BP (Rattus norvegicus [29]) was 166 mmHg.

`CC(=O)c1c(-c2ccc(Cl)cc2)c(-c2ccc(Cl)cc2)nn(CCOC(=O)CN)c1=O.Cl` showed a BP (Rattus norvegicus [34]) of 175 mmHg, a BP (Rattus norvegicus [35]) of 164 mmHg and a BP (Rattus norvegicus [36]) of 161 mmHg. For the same compound, the BP (Rattus norvegicus [37]) was 162 mmHg, the BP (Rattus norvegicus [38]) was 184 mmHg and the BP (Rattus norvegicus [14]) was 166 mmHg. The BP (Rattus norvegicus [39]) was 161 mmHg, the BP (Rattus norvegicus [40]) was 199 mmHg and the BP (Rattus norvegicus [16]) was 131 mmHg. It also gave a BP (Rattus norvegicus [18]) of 124 mmHg, a BP (Rattus norvegicus [20]) of 138 mmHg and a BP (Rattus norvegicus [21]) of 178 mmHg. The BP (Rattus norvegicus [41]) was 153 mmHg, the BP (Rattus norvegicus [42]) was 189 mmHg and the BP (Rattus norvegicus [43]) was 164 mmHg.

— ChEMBL document CHEMBL1121378, “Lipophilic and hydrophilic esters of 4-acetyl-2-(2-hydroxyethyl)-5,6-bis(4-chlorophenyl)-2H-pyridazin-3-one as antihypertensive agents” (1980)
